# According to ChEMBL document CHEMBL2424622, “Development of amino-pyrimidine inhibitors of c-Jun N-terminal kinase (JNK): kinase profiling guided optimization of a 1,2,3-benzotriazole lead” (Bioorg Med Chem Lett, 2013):
# Tests used:
# [1] = target: Glycogen synthase kinase-3 beta (Homo sapiens, UniProt P49841); test: Competitive binding affinity to GSK3beta (unknown origin) at 10 uM in presence of ATP relative to control
# [2] = target: T1, Ephrin type-B receptor 3 (Homo sapiens) (UniProt P54753); test: Competitive binding affinity to EPHB3 (unknown origin) at 10 uM in presence of ATP relative to control
# T1 sequence (whole entry): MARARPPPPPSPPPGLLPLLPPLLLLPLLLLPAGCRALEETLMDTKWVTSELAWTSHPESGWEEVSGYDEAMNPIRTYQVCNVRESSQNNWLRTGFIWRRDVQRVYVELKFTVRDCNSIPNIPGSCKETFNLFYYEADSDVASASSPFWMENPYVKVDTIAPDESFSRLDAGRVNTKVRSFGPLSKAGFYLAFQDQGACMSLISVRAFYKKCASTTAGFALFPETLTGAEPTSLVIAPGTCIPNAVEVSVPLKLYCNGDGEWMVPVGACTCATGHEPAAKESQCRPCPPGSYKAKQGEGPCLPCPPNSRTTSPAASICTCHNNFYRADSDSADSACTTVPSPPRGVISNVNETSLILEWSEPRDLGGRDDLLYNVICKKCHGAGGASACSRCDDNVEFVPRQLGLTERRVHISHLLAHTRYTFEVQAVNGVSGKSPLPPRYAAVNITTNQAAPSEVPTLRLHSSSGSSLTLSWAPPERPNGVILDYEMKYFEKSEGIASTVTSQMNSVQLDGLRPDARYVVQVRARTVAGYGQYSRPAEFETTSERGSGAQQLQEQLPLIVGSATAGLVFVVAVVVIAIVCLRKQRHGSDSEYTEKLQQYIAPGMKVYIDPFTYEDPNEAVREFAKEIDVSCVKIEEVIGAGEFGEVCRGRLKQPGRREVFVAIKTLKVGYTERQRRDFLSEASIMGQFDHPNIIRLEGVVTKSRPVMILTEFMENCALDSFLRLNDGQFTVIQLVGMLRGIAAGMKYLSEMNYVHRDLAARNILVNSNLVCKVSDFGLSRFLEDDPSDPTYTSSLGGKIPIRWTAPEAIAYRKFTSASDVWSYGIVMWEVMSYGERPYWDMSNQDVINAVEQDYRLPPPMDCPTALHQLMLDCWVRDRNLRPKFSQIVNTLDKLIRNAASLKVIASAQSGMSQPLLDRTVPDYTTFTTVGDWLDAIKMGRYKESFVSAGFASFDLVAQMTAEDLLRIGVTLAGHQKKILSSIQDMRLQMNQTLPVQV
# Summary of the method: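 In vitro ATP-site competition binding assay, part of profiling against a diverse panel of 128 kinases. Each compound was tested at a single concentration of 10 µM. Kinome selectivity was summarized as S15 selectivity scores.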
# [3] = target: T2, Serine/threonine-protein kinase DCLK2 (Homo sapiens) (UniProt Q8N568); test: Competitive binding affinity to DCAMKL2 (unknown origin) at 10 uM in presence of ATP relative to control
# T2 sequence (whole entry): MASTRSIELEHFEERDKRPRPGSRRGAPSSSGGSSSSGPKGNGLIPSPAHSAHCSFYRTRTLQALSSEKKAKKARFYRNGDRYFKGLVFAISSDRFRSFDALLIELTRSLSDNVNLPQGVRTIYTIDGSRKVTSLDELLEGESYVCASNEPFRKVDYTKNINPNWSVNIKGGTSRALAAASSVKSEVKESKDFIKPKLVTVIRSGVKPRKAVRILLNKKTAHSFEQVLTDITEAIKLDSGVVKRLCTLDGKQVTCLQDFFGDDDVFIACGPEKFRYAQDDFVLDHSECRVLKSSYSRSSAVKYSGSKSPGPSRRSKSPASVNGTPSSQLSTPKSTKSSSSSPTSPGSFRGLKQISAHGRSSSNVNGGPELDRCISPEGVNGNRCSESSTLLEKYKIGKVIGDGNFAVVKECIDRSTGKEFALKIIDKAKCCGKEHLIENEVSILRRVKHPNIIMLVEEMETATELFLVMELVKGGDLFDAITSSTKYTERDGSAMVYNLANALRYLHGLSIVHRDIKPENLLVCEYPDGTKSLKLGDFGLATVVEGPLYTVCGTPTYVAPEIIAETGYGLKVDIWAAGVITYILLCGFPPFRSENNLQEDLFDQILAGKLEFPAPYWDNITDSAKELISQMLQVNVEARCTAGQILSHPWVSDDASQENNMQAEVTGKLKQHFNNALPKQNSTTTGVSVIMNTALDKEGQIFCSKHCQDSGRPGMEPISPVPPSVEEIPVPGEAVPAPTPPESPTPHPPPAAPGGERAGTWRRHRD
# [4] = target: Dual specificity testis-specific protein kinase 1 (Homo sapiens) (UniProt Q15569); test: Competitive binding affinity to TESK1 (unknown origin) at 10 uM in presence of ATP relative to control
# [5] = target: Proto-oncogene tyrosine-protein kinase receptor Ret (Homo sapiens) (UniProt P07949); test: Competitive binding affinity to RET (unknown origin) at 10 uM in presence of ATP relative to control
# Proto-oncogene tyrosine-protein kinase receptor Ret (Homo sapiens), sequence (P07949 whole entry): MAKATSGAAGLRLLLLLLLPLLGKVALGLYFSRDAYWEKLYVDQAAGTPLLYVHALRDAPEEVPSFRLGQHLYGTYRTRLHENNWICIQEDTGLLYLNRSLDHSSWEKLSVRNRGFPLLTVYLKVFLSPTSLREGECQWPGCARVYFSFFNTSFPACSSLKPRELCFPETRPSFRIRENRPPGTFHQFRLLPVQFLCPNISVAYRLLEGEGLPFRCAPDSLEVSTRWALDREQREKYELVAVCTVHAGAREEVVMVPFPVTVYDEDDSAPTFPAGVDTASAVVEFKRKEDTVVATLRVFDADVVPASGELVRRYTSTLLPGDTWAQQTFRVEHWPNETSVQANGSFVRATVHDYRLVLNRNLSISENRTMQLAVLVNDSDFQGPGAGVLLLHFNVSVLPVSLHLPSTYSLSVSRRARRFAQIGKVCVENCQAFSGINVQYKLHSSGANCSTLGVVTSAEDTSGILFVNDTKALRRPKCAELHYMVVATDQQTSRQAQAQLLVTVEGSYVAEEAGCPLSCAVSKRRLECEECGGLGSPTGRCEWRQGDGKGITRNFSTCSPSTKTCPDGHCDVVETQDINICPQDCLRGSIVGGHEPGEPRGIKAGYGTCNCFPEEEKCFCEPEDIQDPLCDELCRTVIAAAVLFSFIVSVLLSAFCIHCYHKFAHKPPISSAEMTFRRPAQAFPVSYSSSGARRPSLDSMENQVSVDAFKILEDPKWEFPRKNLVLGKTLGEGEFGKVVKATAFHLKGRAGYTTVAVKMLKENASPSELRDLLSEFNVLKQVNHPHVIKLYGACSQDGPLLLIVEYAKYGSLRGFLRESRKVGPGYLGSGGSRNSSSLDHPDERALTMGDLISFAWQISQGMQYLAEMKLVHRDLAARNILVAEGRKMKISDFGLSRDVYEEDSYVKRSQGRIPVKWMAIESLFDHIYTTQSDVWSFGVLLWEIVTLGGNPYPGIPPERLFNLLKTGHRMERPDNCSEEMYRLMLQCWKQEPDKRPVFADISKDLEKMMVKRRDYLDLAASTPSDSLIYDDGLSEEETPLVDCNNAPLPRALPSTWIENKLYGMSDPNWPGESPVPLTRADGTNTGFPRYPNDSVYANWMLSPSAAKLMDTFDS
# Dual specificity testis-specific protein kinase 1 (Homo sapiens), sequence (Q15569 whole entry, looked up): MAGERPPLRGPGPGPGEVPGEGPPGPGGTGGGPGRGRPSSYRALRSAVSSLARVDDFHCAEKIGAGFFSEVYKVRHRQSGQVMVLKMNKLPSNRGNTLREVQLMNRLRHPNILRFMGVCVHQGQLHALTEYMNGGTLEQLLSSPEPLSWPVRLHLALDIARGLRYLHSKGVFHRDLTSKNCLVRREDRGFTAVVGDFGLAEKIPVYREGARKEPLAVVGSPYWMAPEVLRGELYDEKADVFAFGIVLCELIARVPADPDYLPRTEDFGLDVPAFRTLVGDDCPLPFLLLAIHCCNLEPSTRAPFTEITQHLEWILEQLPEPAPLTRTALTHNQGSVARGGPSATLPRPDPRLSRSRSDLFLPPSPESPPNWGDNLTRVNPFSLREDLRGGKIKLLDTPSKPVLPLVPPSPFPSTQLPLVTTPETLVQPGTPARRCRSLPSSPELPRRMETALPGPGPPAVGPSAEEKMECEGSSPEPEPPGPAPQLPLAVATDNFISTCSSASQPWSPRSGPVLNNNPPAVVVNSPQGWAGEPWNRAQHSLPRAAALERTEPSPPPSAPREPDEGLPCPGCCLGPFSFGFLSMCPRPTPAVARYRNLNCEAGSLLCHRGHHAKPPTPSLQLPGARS
# Glycogen synthase kinase-3 beta, sequence (P49841 whole entry, looked up): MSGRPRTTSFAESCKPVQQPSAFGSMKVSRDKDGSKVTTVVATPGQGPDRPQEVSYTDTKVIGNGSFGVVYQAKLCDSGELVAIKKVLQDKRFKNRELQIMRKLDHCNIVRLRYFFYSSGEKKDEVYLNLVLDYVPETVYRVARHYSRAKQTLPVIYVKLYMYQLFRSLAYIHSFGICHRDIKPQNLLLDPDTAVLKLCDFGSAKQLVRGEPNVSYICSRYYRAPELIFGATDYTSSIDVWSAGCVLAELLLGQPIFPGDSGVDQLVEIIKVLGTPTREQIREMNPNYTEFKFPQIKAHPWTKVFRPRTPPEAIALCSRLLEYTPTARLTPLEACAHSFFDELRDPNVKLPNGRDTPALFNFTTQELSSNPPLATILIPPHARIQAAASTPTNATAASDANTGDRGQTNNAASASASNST
SMILES,inhibition [1],inhibition [2],inhibition [3],inhibition [4],inhibition [5]
O[C@H]1CC[C@H](Nc2nccc(-n3nnc4ccccc43)n2)CC1,100%,< 50%,< 50%,< 50%,< 50%
CS(=O)(=O)CCCOc1cccc2c1ccn2-c1ccnc(N[C@H]2CC[C@H](C(=O)N3CCC(O)CC3)CC2)n1,> 85%,,,,
O[C@H]1CC[C@H](Nc2nccc(-n3ncc4ccccc43)n2)CC1,82%,< 50%,< 50%,82%,< 50%
O[C@H]1CC[C@H](Nc2nccc(-c3n[nH]c4ccccc34)n2)CC1,,< 50%,,98%,94%
O[C@H]1CC[C@H](Nc2nccc(-n3ccc4ccccc43)n2)CC1,< 50%,< 50%,< 50%,82%,< 50%
